From ChEMBL document CHEMBL3091343, “Nicotinamide phosphoribosyltransferase inhibitors, design, preparation, and structure-activity relationship” (J Med Chem, 2013)
Activity calls are given as the source filed them. The rule behind the calls is not given here.

Legend:
[1] = Cytotoxicity against human W1L2 cells assessed as growth inhibition after 72 hrs by trypan blue assay; assay type: functional, cell-based; settings: WIL2, 72 h
MCF7 [2] = test: Cytotoxicity against human MCF7 cells after 24 hrs by clonogenic assay; assay type: functional, cell-based; settings: MCF7, 24 h
Summary of the method: (§1)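 Cells were exposed to compound for the indicated time and then seeded in 3% agar over a sheep erythrocyte feeder layer. Plates were cultured 14–21 days at 37 °C, and colonies were counted with a digital colony counter.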

A2780 [3] = test: Cytotoxicity against human A2780 cells assessed as growth inhibition after 72 hrs by WST-1 assay; assay type: functional, cell-based; settings: A2780, 72 h
SK-OV-3 = test: Cytotoxicity against human SKOV3 cells by clonogenic assay; assay type: functional, cell-based
A2780 [4] = test: Antitumor activity against human A2780 cells xenografted in NMRI/nude mouse containing large tumors assessed as tumor growth inhibition at 3 mg/kg, ip bid administered on day 1 to 4 and day 7 to 11 measured during compound administration; assay type: functional, organism-based; parameters: dose 3 mg/kg
A2780 [5] = test: Antitumor activity against human A2780 cells xenografted in NMRI/nude mouse assessed as tumor growth inhibition at 1.25 mg/kg, ip bid administered for 5 days measured at day 14 relative to vehicle-treated control; assay type: functional; settings: route intraperitoneal
Summary of the method: (§2)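 A2780 xenografts started from small tumours (about 100 mm³). Dosing was i.p. bid on days 0-4. Tumour volume was estimated as width²×length/2 and compared at day 14 with vehicle-treated animals as T/C%.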

A2780 [6] = test: Antitumor activity against human A2780 cells xenografted in NMRI/nude mouse assessed as tumor growth inhibition at 0.63 mg/kg, ip bid administered for 5 days measured at day 14 relative to vehicle-treated control; assay type: functional; settings: route intraperitoneal; summary of the method: as §2
A2780 [7] = test: Ratio of APO866 to compound for antitumor activity against human A2780 cells xenografted in NMRI/nude mouse; assay type: functional
HCT-116 [8] = test: Resistance factor, ratio of IC50 for APO866-resistant human HCT116 cells to IC50 for human HCT116 cells; assay type: functional
A2780 [9] = test: Antitumor activity against human A2780 cells xenografted in NMRI/nude mouse assessed as tumor growth inhibition at 5 to 10 mg/kg, ip bid administered for 10 days measured during compound administration; assay type: functional, organism-based
Summary of the method: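 Mice bearing large A2780 xenografts were dosed i.p. bid at 5 and 10 mg/kg. Toxic signs were scored as body weight loss and reduced activity level compared with control mice. Tumour volume was estimated as width²×length/2.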

HCT-116 [10] = test: Cytotoxicity against APO866-resistant human HCT116 cells assessed as growth inhibition after 72 hrs by WST-1 assay; assay type: functional, cell-based; settings: HCT-116, 72 h
A-431 = test: Cytotoxicity against human A431 cells by clonogenic assay; assay type: functional, cell-based
A2780 [11] = test: Antitumor activity against human A2780 cells xenografted in NMRI/nude mouse assessed as tumor growth inhibition at 2.5 mg/kg, ip bid administered for 5 days measured at day 14 relative to vehicle-treated control; assay type: functional; settings: route intraperitoneal; summary of the method: as §2
A2780 [12] = test: Cytotoxicity against human A2780 cells after 24 hrs by clonogenic assay; assay type: functional, cell-based; settings: A2780, 24 h; summary of the method: as §1
MCF7 [13] = test: Cytotoxicity against human MCF-7 cells assessed as growth inhibition after 72 hrs by WST-1 assay; assay type: functional, cell-based; settings: MCF7, 72 h
HCT-116 [14] = test: Cytotoxicity against human HCT116 cells assessed as growth inhibition after 72 hrs by WST-1 assay; assay type: functional, cell-based; settings: HCT-116, 72 h
[15] = Cytotoxicity against human NYH cells by clonogenic assay; assay type: functional, cell-based
PC-3 = test: Cytotoxicity against human PC3 cells by clonogenic assay; assay type: functional, cell-based
MCF7 [16] = test: Cytotoxicity against human MCF7 cells after 96 hrs by clonogenic assay; assay type: functional, cell-based; settings: MCF7, 96 h; summary of the method: as §1
DU-145 = test: Cytotoxicity against human DU145 cells by clonogenic assay; assay type: functional, cell-based
A2780 [17] = test: Cytotoxicity against human A2780 cells after 16 hrs by clonogenic assay; assay type: functional, cell-based; settings: A2780, 16 h; summary of the method: as §1
[18] = target: Nicotinamide phosphoribosyltransferase (Homo sapiens, UniProt P43490); test: Inhibition of NAMPT in human HepG2 cells using [14C]-nicotinamide/PRPP as substrate assessed as formation of [14C]-nicotinamide mononucleotide after 1 hr by liquid scintillation counting analysis; assay type: cell-based
Chain of Nicotinamide phosphoribosyltransferase (P43490 whole entry): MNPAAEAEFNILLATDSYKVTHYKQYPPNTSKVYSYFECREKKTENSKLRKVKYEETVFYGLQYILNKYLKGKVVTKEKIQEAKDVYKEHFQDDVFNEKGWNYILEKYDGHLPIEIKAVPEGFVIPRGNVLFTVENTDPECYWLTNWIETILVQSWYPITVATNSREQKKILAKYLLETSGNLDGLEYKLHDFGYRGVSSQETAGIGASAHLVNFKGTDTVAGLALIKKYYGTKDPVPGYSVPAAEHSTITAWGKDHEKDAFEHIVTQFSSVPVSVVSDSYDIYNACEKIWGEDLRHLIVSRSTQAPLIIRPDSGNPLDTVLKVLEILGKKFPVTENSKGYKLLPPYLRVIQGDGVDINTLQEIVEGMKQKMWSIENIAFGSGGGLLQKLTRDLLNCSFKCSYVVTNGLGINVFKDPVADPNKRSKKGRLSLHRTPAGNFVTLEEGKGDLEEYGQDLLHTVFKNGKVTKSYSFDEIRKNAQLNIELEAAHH

Mus musculus [19] = test: Toxicity in human A2780 cells xenografted NMRI/nude mouse containing small tumors assessed as effect on body weight at 15 mg/kg, ip bid administered for 10 days; assay type: organism-based; parameters: dose 15 mg/kg, route intraperitoneal; settings: in vivo, 240 h
Summary of the method: (§3)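 A2780 xenografts were dosed i.p. bid at 15 mg/kg. Large tumours (start 500 mm³) were dosed on days 0-4 + 7-11; small tumours (start 100 mm³) on days 0-9. Tumour volume was calculated as width²×length/2 from caliper diameters, and body weight was recorded during treatment. Tumours were followed after treatment up to the maximum allowed size of 1000 mm³.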

A2780 [20] = test: Antitumor activity against human A2780 cells xenografted in NMRI/nude mouse containing small tumors assessed as tumor growth inhibition at 15 mg/kg, ip bid administered for 10 days measured during compound administration; assay type: functional, organism-based; parameters: dose 15 mg/kg; summary of the method: as §3
[21] = Toxicity in ip dosed NMRI mouse assessed as body weight loss administered as bid for 5 days; assay type: organism-based; settings: in vivo
[22] = Cmax in NMRI mouse at 50 mg/kg, iv; assay type: ADME, organism-based; parameters: dose 50 mg/kg, route intravenous; settings: in vivo
Summary of the method: (§4)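 Mouse PK after a single i.v. dose. Plasma proteins were precipitated with acetonitrile containing internal standard (3:1 v/v). Samples were analysed by UPLC-MS/MS on a C18 column at 40°C with an acetonitrile–0.05% formic acid gradient, using positive electrospray MRM. Parameters were derived by non-compartmental analysis.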

[23] = Toxicity in ip dosed NMRI mouse assessed as blood cell count administered as bid for 5 days; assay type: organism-based; settings: in vivo
A2780 [24] = test: Antitumor activity against human A2780 cells xenografted in NMRI/nude mouse containing large tumors assessed as tumor growth inhibition at 15 mg/kg, ip bid administered on day 1 to 4 and day 7 to 11 measured after compound treatment; assay type: functional, organism-based; parameters: dose 15 mg/kg; summary of the method: as §3
A2780 [25] = test: Antitumor activity against human A2780 cells xenografted in NMRI/nude mouse containing small tumors assessed as tumor growth inhibition at 15 mg/kg, ip bid administered for 10 days measured after compound treatment; assay type: functional, organism-based; parameters: dose 15 mg/kg; summary of the method: as §3
[26] = Clearance in NMRI mouse at 50 mg/kg, iv; assay type: ADME, organism-based; parameters: dose 50 mg/kg, route intravenous; settings: in vivo; summary of the method: as §4
Mus musculus [27] = test: Toxicity in human A2780 cells xenografted NMRI/nude mouse containing large tumors assessed as effect on body weight at 15 mg/kg, ip bid administered on day 1 to 4 and day 7 to 11; settings: in vivo
[28] = Apparent volume of distribution in NMRI mouse at 50 mg/kg, iv; assay type: ADME, organism-based; parameters: dose 50 mg/kg, route intravenous; settings: in vivo, read-out: Vz; summary of the method: as §4
[29] = Half life in NMRI mouse at 50 mg/kg, iv; assay type: ADME, organism-based; parameters: dose 50 mg/kg, route intravenous; settings: in vivo; summary of the method: as §4
[30] = Tmax in NMRI mouse at 50 mg/kg, iv; assay type: ADME, organism-based; parameters: dose 50 mg/kg, route intravenous; settings: in vivo; summary of the method: as §4
A2780 [31] = test: Antitumor activity against human A2780 cells xenografted in NMRI/nude mouse assessed as tumor growth inhibition at 15 mg/kg, ip bid administered for 5 days measured at day 14 relative to vehicle-treated control; assay type: functional; settings: route intraperitoneal
[32] = AUC in NMRI mouse at 50 mg/kg, iv; assay type: ADME, organism-based; parameters: dose 50 mg/kg, route intravenous; settings: plasma; summary of the method: as §4
A2780 [33] = test: Antitumor activity against human A2780 cells xenografted in NMRI/nude mouse containing large tumors assessed as tumor growth inhibition at 15 mg/kg, ip bid administered on day 1 to 4 and day 7 to 11 measured during compound administration; assay type: functional, organism-based; parameters: dose 15 mg/kg; summary of the method: as §3

Structure (SMILES): C#CCN(Cc1cc2c(O)nc(C)nc2cc1Br)c1ccc(C(=O)NCc2cccnc2)cc1
- IC50 [1]: 2.8 nM

Structure (SMILES): N#C/N=C(\NCCCCCCS(=O)(=O)N(OCCN1CCOCC1)C1CCCCC1)Nc1ccncc1
- IC50 (MCF7 [2]): > 50 nM
- IC50 (A2780 [3]): 0.025 nM
- IC50 (SK-OV-3): 9.9 nM
- TGI (A2780 [4]): Active
- T/C (A2780 [5]): 40%
- T/C (A2780 [6]): 82%
- Ratio (A2780 [7]): 12
- Ratio IC50 (HCT-116 [8]): 128
- TGI (A2780 [9]): Active
- IC50 (HCT-116 [10]): > 5000 nM
- IC50 (A-431): > 50 nM
- T/C (A2780 [11]): 24%
- IC50 (A2780 [12]): 0.55 nM
- IC50 (MCF7 [13]): 0.33 nM
- IC50 (HCT-116 [14]): 1.9 nM
- IC50 [15]: 0.3 nM
- IC50 (PC-3): 0.53 nM
- IC50 (MCF7 [16]): 1.9 nM
- IC50 (DU-145): > 50 nM

Structure (SMILES): N#C/N=C(\NCCCCCCS(=O)(=O)N(CCF)OCC1CCCCC1)Nc1ccncc1
- IC50 (MCF7 [2]): > 50 nM
- IC50 (A2780 [17]): 0.43 nM
- IC50 [18]: 3.2 nM
- IC50 (A2780 [3]): 0.052 nM
- IC50 (SK-OV-3): 3.4 nM
- Activity (Mus musculus [19]): Non-toxic
- TGI (A2780 [20]): Active
- MTD at 120 h [21]: < 10 mg/kg
- Ratio IC50 (HCT-116 [8]): 128
- Cmax [22]: 78.5 µg/mL
- MTD at 120 h [23]: < 10 mg/kg
- TGI (A2780 [24]): inactive
- TGI (A2780 [25]): inactive
- clearance [26]: 17.5 mL/min/kg
- IC50 (HCT-116 [10]): > 5000 nM
- Activity (Mus musculus [27]): Non-toxic
- Vd [28]: 0.547 L/kg
- half-life [29]: 21.6 min
- Tmax [30]: 4.8 min
- T/C (A2780 [31]): 52%
- IC50 (MCF7 [13]): 0.1 nM
- IC50 (HCT-116 [14]): 3.6 nM
- IC50 [15]: 0.05 nM
- IC50 (PC-3): 0.35 nM
- IC50 (MCF7 [16]): 0.98 nM
- AUC [32]: 47500 ng·h/mL
- IC50 (DU-145): 6.39 nM
- TGI (A2780 [33]): Active
